From paper PMC3068229 (Biochemistry, 2011)

Key:
annexin A1 [1] = molecular target: T1, annexin A1 (Mus musculus, UniProt P10107); assay: SPR, carbohydrates flowed over annexin A1 immobilized on NTA chips; assay type: binding; details: annexin A1 1 µM immobilized
T1 sequence (P10107 1-346): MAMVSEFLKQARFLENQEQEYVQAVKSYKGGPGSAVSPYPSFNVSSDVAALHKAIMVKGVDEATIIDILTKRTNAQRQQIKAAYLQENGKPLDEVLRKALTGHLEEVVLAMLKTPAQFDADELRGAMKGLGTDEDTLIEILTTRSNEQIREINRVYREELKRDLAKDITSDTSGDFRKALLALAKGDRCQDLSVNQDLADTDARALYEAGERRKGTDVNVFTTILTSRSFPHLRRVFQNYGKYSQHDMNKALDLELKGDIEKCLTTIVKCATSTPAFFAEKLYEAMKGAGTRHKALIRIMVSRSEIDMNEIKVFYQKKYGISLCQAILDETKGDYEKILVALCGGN
Outline: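 The NTA chip was primed with 500 μM NiCl2 in HBS-EP running buffer (10 mM HEPES pH 7.4, 150 mM NaCl, 50 μM EDTA, 0.05% Tween-20), then His-tagged mouse annexin A1 (1 μM) was captured. Test glycans, either free glycosaminoglycans or polyacrylamide-coupled glycans at 5 or 50 μg/mL, or buffer alone, were injected for 3 min in HBS-N with 1 mM CaCl2 and 1 mM MgCl2. After dissociation, the chip was regenerated with 35 mM EDTA.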

annexin A1 [2] = molecular target: T1, annexin A1; assay: Glycan array; assay type: binding; details: annexin A1-His 0.2 mg/ml, 2 mM CaCl2, 2 mM MgCl2, fluorescence (RFU)
Outline: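 Recombinant full-length mouse annexin A1 with a C-terminal His6 tag was expressed in E. coli BL21(DE3) with 1 mM IPTG induction, purified on Ni-NTA and dialysed into 20 mM Tris pH 7.9 with 250 mM NaCl. The array was probed with 0.2 mg/mL protein in TBS-CM (pH 7.4) containing 1% BSA and 0.05% Tween-20, for 60 min at room temperature in a humid chamber. Read-out was mean RFU of 6 replicates after dropping the highest and lowest values.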

## LacNAc
Annexin A1 [1]; carbohydrate flowed over
  Binding to annexin A1 immobilized on NTA SPR chip: did not interact

## O=C[C@H](O)[C@@H](O)[C@H](O)[C@H](O)C(=O)O [glucuronic acid]
Annexin A1 [2]
  Annexin A1 binding on glycan array: among the best recognized glycans

## [3OSO3^−][6OSO3^−]Galβ1-4[6OSO3^−]GlcNAcβ-Sp0 [compound 26]
Annexin A1 [2]
  Annexin A1 binding on glycan array: strongest binder
Annexin A1 [2]; listed as [3OSO3^− ][6OSO3^−]Galβ1-4[6OSO3^−]GlcNAcβ
  Annexin A1 binding on glycan array: best binder

## CO[C@H]1O[C@H](COS(=O)(=O)O)[C@@H](O[C@@H]2O[C@@H](C(=O)O)[C@@H](O[C@H]3O[C@H](COS(=O)(=O)O)[C@@H](O[C@@H]4O[C@H](C(=O)O)[C@@H](O[C@H]5O[C@H](COS(=O)(=O)O)[C@@H](O)[C@H](O)[C@H]5NS(=O)(=O)O)[C@H](O)[C@H]4O)[C@H](OS(=O)(=O)O)[C@H]3NS(=O)(=O)O)[C@H](O)[C@H]2OS(=O)(=O)O)[C@H](O)[C@H]1NS(=O)(=O)O [arixtra, fondaparinux sodium]
Annexin A1 [1]; glycosaminoglycans 5 or 50 µg/mL
  Glycosaminoglycan binding to annexin A1 immobilized on NTA SPR chip: bound less well
